UPR XBP1 act: adaptive UPR (XBP1) activation | CHO-XBP1 luciferase reporter, IRE1-XBP1 UPR activation, luminescence; percent of tunicamycin response, DMSO as zero | activation, % at 20 µM | 330,000 tested, 0.33% active;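 active means versus positive control, 20 µM dose yields 30% or more activation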
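Test system: CHO-XBP1 luciferase reporter cells | Buffer or medium: Serum-containing F12 medium, 10% FBS | Schedule: 6 h compound exposure at 37 °C, 5% CO2 | Detection: Steady-Glo luciferase glow luminescence, 10 min after reagent addition | Read-out basis: Activation, % of tunicamycin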
CHOP UPR activ: activators of apoptotic arm of unfolded protein response (CHOP); CHO-CHOP luciferase reporter, UPR activation, luminescence; percent of tunicamycin response over DMSO baseline; activation, % at 10 µM; 330,000 tested, 0.34% active; AID 449763;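 active means at 10 µM dose, activation of 40% or more, normalized to positive control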
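Dosing – one dose, 10 µM in 0.5% DMSO · System – CHO-CHOP cells, stable luciferase reporter of PERK-eIF2a-CHOP signalling · Input – 500 cells/well · Control set – tunicamycin 10 µg/mL final as positive, DMSO-only wells as negative · Timing – 6 h compound treatment, 37 °C · Measure – % activation vs tunicamycin · Technique – luminescence read with Steady-Glo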
Dynein cargo inh: blocks dynein driven cargo transport along microtubules; 3617.4 mouse cells, GR-EGFP nuclear translocation imaging; test concentration mostly 20 µM; stimulated with dexamethasone, 1 µM; active compounds read low; z-score, hits read low; 220,000 tested, 0.47% active; AID 1381;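 active means plate z-score of nuclear minus cytoplasmic receptor signal below a set negative limit, without overly bright fluorescence or cell loss, cut at about -3.5 in these data, passing the limit was not always enough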;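 further: z-score of nuclear minus cytoplasmic ring GR-EGFP intensity difference per well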
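Buffer or medium: tetracycline-free induction medium containing charcoal-stripped FBS / Reagent: dexamethasone agonist, 1.0 µM final, for 30 min / Technique: automated 10x imaging of fixed Hoechst-stained cells / Times: induction 48 h, compound 1 h, agonist 30 min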
CHOP inhibitor: CHOP inhibition in unfolded protein response. AID 2732. CHO-K1 CHOP-promoter luciferase, tunicamycin-induced, 15-18 h. inhibition, % at 10 µM. 220,000 tested, 3.8% active;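 active means compounds that reduced the stress-induced luciferase reporter signal by more than about 70% of percent inhibition, limit read from the data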
Lmaj promast: Leishmania major promastigote growth inhibition; 200,000 tested, 9% active; Leishmania major promastigotes, resazurin fluorescence viability; inhibition, % at 10 µM; in the data active means inhibition above about 50%;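 further: promastigotes grown with compound for 44 hours at 28 °C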
T cruzi inh: blocks replication of Trypanosoma cruzi; T. cruzi beta-gal in NIH3T3, luminescence, 90 h; inhibition, % (test concentration not listed); 300,000 tested, 1.4% active; AID 1885;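 active means mean inhibition across valid replicates above about 55%, limit read from the data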;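 further: signal also drops with host cell toxicity which is not excluded here; higher percent means less beta-gal luminescence so fewer parasites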
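assay system = mouse NIH/3T3 fibroblasts infected with β-gal-expressing T. cruzi Tulahuen C4 | input = 5,000 NIH/3T3 host cells per well | buffer or medium = DMEM plus 2% FBS | timing = 3 h host attachment, then at least 90 h co-culture | measured by = GalScreen luminescence, 60 min | evaluation = luminescence reflecting intracellular parasite burden, expressed as percent inhibition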
A number is an active result; - = inactive; ? = inconclusive; . = no result shown. Many of the other results were omitted from the sample, so hits are more common in it than they were.

SMILES | UPR XBP1 act | CHOP UPR activ | Dynein cargo inh | CHOP inhibitor | Lmaj promast | T cruzi inh
COc1ccc(NC(=S)NCCc2c(C)[nH]c3ccc(OC)cc23)cc1 | - | - | - | - | 62 | -
COc1cc2ccccc2cc1C(=O)OCc1nc2ccsc2c(=O)[nH]1 | - | - | . | . | . | .
CC(C)CCNc1ncnc2c1nnn2Cc1ccccc1Cl | - | - | - | 78.6 | - | -
Cc1ccc(NC(=O)C2CCCC2)cc1Cl | - | - | . | . | . | -
Cc1ccc(NC(=O)c2nc(S(=O)(=O)Cc3ccccc3)ncc2Cl)cc1 | - | - | . | . | . | -
CC(=O)Nc1ccc(CN(C)CC2CCCN(CCc3cccc(C(F)(F)F)c3)C2)cc1 (configuration not stated) | - | - | . | . | . | -
Cc1cccc(C)c1NC(=O)CN(C)C(=O)C(c1ccccc1)c1ccccc1 | - | - | - | - | 85.8 | -
Cc1ccccc1C(=O)Nc1ccc2c(C#N)c3nc4ccccc4nc3n2c1 | - | - | - | 96 | - | -
CCn1cc(C(=O)NCc2cccc(C(F)(F)F)c2)c(=O)c2ccc(C)nc21 | - | - | . | . | . | -
Cc1ccc2cc(CCNS(=O)(=O)c3ccc(F)cc3)c(=O)[nH]c2c1C | - | - | - | - | - | -
CCOc1ccc2nc(SCC(=O)N3CCCCCC3)c(C#N)cc2c1 | - | - | - | - | 64 | -
CC(=O)Nc1ccc(Nc2cc(C)nc3c(-c4ccccc4)cnn23)cc1 | . | . | - | - | 89 | .
COc1ccc(CN2CCC(CO)(CCOc3ccccc3)CC2)c(OC)c1C | - | - | - | - | - | -
O=C(/C=C/c1cccs1)Nc1nccs1 | - | - | - | - | - | -
COc1ccc(CN=CC2=C(O)CNC2=O)cc1 | - | - | - | - | - | -
CC(OC(=O)c1cccc(S(=O)(=O)N2CCCC2)c1)C(=O)c1ccccc1 (configuration not stated) | - | - | . | . | . | -
Cn1c(=O)c(C(=O)COC(=O)c2cc(C(F)(F)F)nc3ccccc23)c(N)n(Cc2ccccc2)c1=O | - | - | - | - | - | -
Cc1ccc(NS(=O)(=O)c2ccc(Cl)c(NC(=S)NC(=O)C3CCCCC3)c2)cc1Cl | - | - | - | 96 | - | -
CCC(C)(C)n1nnnc1C(c1cc(OC)c(OC)c(OC)c1)N1CCN(c2ccccc2)CC1 (configuration not stated) | - | - | - | - | - | -
CNS(=O)(=O)c1cnccc1N1CCN(c2cccc(C(F)(F)F)c2)CC1 | - | - | - | - | 99.5 | -
O=c1ccc(-c2ccc(S(=O)(=O)Nc3ccc(F)cc3)s2)n[nH]1 | - | - | . | . | . | -
CCCCn1c(O)c(N=Nc2ccccn2)c2ccccc21 | - | - | - | - | 65.8 | -
Cc1ccc(S(=O)(=O)NCCCCCC(=O)Nc2c(C)n(C)n(-c3ccccc3)c2=O)cc1 | - | - | - | - | - | -
Cc1cc2cc(CNC(=O)c3cc4ccccc4o3)ccc2n1C | - | - | - | 89.0 | - | 65.0
Cc1ccc(C(=O)CNc2ccc(C)c(Cl)c2)cc1 | - | - | - | - | - | -
SMILES | UPR XBP1 act | CHOP UPR activ | Dynein cargo inh | CHOP inhibitor | Lmaj promast | T cruzi inh
Nc1[nH]n2c(=O)cc(-c3ccccc3)nc2c1N=Nc1ccccc1 | - | - | - | - | 98.5 | -
Cc1[nH]c2ccccc2c1CCN(Cc1cccnc1)C(=S)NC(C)(C)C | - | - | . | . | . | -
O=C(Nc1ccn(Cc2ccccc2F)n1)c1ccc(COc2ccccc2Cl)cc1 | - | - | - | 74 | - | -
COc1ccc(C(=O)N/N=C(\c2ccccc2)c2ccccn2)cc1 | . | . | - | - | 99.6 | ?
CCc1nc(SCc2ccccc2C)n[nH]1 | - | - | . | . | . | -
COC(=O)c1sccc1S(=O)(=O)NCc1ccc(S(N)(=O)=O)cc1 | - | - | . | . | . | -
CCCCn1c(NC(=O)c2ccccc2)c(C#N)c2nc3ccccc3nc21 | . | . | - | - | 97 | .
CC(=O)c1ccc(NC(=O)Nc2ccc([N+](=O)[O-])cc2)cc1 | - | - | - | - | - | -
CCc1ccc2oc(-c3cc(N)ccc3Cl)nc2c1 | - | - | - | - | - | -
COc1cc(CNCc2ccccn2)ccc1OCc1cccc(Cl)c1 | - | - | - | - | 98.8 | -
CCOC(=O)c1ccc(NC(=O)Cn2ncc(Cl)c(Cl)c2=O)cc1 | - | - | -4.15 | 107.9 | 95.6 | 56.2
COc1cc(/C=C(\C#N)C(=O)NCc2ccccc2)ccc1OCc1ccc(C(=O)O)cc1 | - | - | - | - | . | -
COc1cc(/C=C/C(=O)OCC(=O)N(C)CC(=O)Nc2ccc(F)cc2)ccc1OC(F)F | - | - | . | . | . | .
COc1ccc(-c2nn(CCC(=O)O)cc2/C=C2\SC(N)=NC2=O)cc1OC | - | - | - | - | - | -
O=C1C2CC=CCC2C(=O)N1c1ccc(NCCc2ccc(O)cc2)c([N+](=O)[O-])c1 (configuration not stated) | - | - | - | - | - | -
Cc1ccc(CN(CC(O)COc2cccc3[nH]cc(C)c23)C(C)(C)C)cc1 (configuration not stated) | - | - | . | . | . | -
CCN(CC)CCCNC(=O)c1cc2c(-c3ccc(Cl)cc3)nn(C)c2s1 | - | - | - | - | 100.5 | -
CCN(CC(=O)Nc1c(F)cccc1F)C(=O)c1ccc(C)c(S(=O)(=O)N2CCCCC2)c1 | - | - | . | . | . | -
O=C(Nc1ccc(-c2nc3ccccc3[nH]2)cc1)c1ccco1 | - | - | - | - | - | -
CCCn1c(SCC(=O)N(C)CC(=O)Nc2ccc(C)cc2)n[nH]c1=O | - | - | . | . | . | .
COc1cc(C(=O)NCC(c2cccnc2)N2CCN(c3ccc(F)cc3)CC2)cc(OC)c1OC (configuration not stated) | - | - | - | - | 77.6 | 71.5

Bioassay records: PubChem BioAssay, several laboratories
